Data from ChEMBL document CHEMBL4425094, “Novel Benzo[a]quinolizidine Analogs Induce Cancer Cell Death through Paraptosis and Apoptosis” (J Med Chem, 2016).
Calls of active or inactive are those of the source. The calls are words filed in the database; no cut-off is given here.

Experiments:
PC-3M [1] = assay: Induction of paraptosis in human PC3M-lluc-C6 cells xenografted in athymic Balb/c mouse at 15 mg/kg, ip administered every 2 days for 18 days by H and E staining based method; assay type: functional, organism-based
How it was run: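 Subcutaneous PC3M-luc-C6 xenografts (5 × 10^6 cells) were grown in 6-week male athymic BALB/c-nu mice. Groups of n = 5 received 15 mg/kg i.p. every 2 days from ~0.1 cm3 tumor volume, with a vehicle group. Excised tumor tissue was examined by H&E staining for vacuoles.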

DU-145 = assay: Cytotoxicity against human DU145 cells assessed as cell growth inhibition after 24 hrs by MTT assay; assay type: functional, cell-based; conditions: DU-145, 24 h
How it was run: (§1)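 Cells seeded 24 h in RPMI 1640 + 10% FBS. RWPE-1 was kept in K-SFM with bovine pituitary extract and EGF. Cells then exposed to compounds for 24 h at 37 °C, 5% CO2, with DMSO vehicle and docetaxel as positive control. MTT added for 4 h, absorbance read at 570 nm. Triplicate runs, IC50 reported as mean of three experiments.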

PC-3 [2] = assay: Induction of apoptosis in human PC3 cells assessed as early apoptotic cells at 2 uM after 24 hrs by Annexin V-FITC/propidium iodide based flow cytometric analysis (reference value: 2.3 %); assay type: functional
How it was run: (§2)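 PC3 cells exposed to 0.5, 1 or 2 μM for 24 h, then stained with Annexin V-FITC and PI and analyzed by FACSCalibur flow cytometry. Populations assigned as necrotic (Annexin V−/PI+), late apoptotic (double positive), normal (Annexin V−/PI−) and early apoptotic (Annexin V+/PI−). DMSO vehicle control.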

PC-3 [3] = assay: Induction of apoptosis in human PC3 cells assessed as early apoptotic cells at 1 uM after 24 hrs by Annexin V-FITC/propidium iodide based flow cytometric analysis (reference value: 2.3 %); assay type: functional; how it was run: as §2
PC-3M [4] = assay: Induction of immature autophagy i in human PC3M-lluc-C6 cells xenografted in athymic Balb/c mouse assessed as increase in LC3 protein levels at 15 mg/kg, ip administered every 2 days for 18 days by Western blot and immunohistochemical staining method; assay type: functional, organism-based
How it was run: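 Male athymic BALB/c-nu mice (6 weeks) carried subcutaneous right-flank PC3M-luc-C6 xenografts (5 × 10^6 cells). At ~0.1 cm3 they were grouped (n = 5) and given 15 mg/kg i.p. suspension every 2 days; placebo and docetaxel 15 mg/kg were controls. Tumors were analyzed by Western blot and by immunohistochemistry (anti-LC3 1:800, anti-p62 1:500, overnight 4 °C, HRP/DAB, hematoxylin counterstain).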

PC-3 [5] = assay: Induction of cytoplasmic vacuolation in human PC3 cells assessed as formation of small vacuoles at 1 uM after 4 hrs by phase-contrast microscopic analysis; assay type: functional, cell-based
How it was run: (§3)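 PC3 cells in RPMI 1640 with 10% FBS at 37 °C, 5% CO2, treated with 1 μM agent for 0−24 h; DMSO vehicle control. Vacuole appearance, size and number followed over time by phase-contrast microscopy at constant magnification.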

PC-3 [6] = assay: Induction of cytoplasmic vacuolation in human PC3 cells assessed as increase in size and number of vacuoles at 1 uM by phase-contrast microscopic analysis; assay type: functional, cell-based; conditions: TDE = time-dependent effect; how it was run: as §3
PC-3 [7] = assay: Induction of cell cycle arrest in human PC3 cells assessed as accumulation in G2 phase at 0.5 uM after 24 hrs by […]propidium iodide based flow cytometric analysis (reference value: 16.3 to 25 %); assay type: functional
PC-3 [8] = assay: Induction of apoptosis in human PC3 cells assessed as late apoptotic cells at 2 uM after 24 hrs by Annexin V-FITC/propidium iodide based flow cytometric analysis (reference value: 1.1 %); assay type: functional; how it was run: as §2
PC-3 [9] = assay: Induction of morphological changes in human PC3 cells assessed as formation of massive cytoplasmic vacuoles at 1 uM after 12 hrs by confocal microscopic analysis; assay type: functional, cell-based
PC-3 [10] = assay: Induction of apoptosis in human PC3 cells assessed as viable cells at 2 uM after 24 hrs by Annexin V-FITC/propidium iodide based flow cytometric analysis (reference value: 95.4 %); assay type: functional; conditions: PC-3, 24 h, read-out: Activity; how it was run: as §2
PC-3 [11] = assay: Induction of autophagy in human PC3 cells transfected with LC3-targeting siRNA assessed as vacuole formation at 1 uM after 24 hrs by phase-contrast microscopic analysis; assay type: functional, cell-based
How it was run: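 PC3 cells plated at 20−30% confluency, then transfected 24 h later with 50 nM LC3-targeting or scrambled siRNA by lipofection. After 48 h they were exposed to 1 μM agent for a further 24 h, followed by phase-contrast imaging and Western blotting.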

PC-3 [12] = assay: Induction of vacuolization in human PC3 cells in presence of CHX after 24 hrs by phase-contrast microscopic analysis; assay type: functional, cell-based
How it was run: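 PC3 cells pretreated with 10 μM actinomycin D or 5 μM cycloheximide, then treated with agent for 24 h. Vacuolization imaged by phase-contrast microscopy; viability by MTT.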

PC-3 [13] = assay: Cytotoxicity in human PC3 cells assessed as reduction in cell viability incubated for 22 hrs after ER stress inhibitor 4-PBA exposure for 2 hrs by MTT assay; assay type: functional, cell-based
How it was run: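 PC3 cells pretreated 2 h with 4-PBA (100 μM), then compound added for a further 22 h. Viability measured by MTT. GRP78 assessed by Western blot, along with XBP1 mRNA splicing analysis. Morphology by phase contrast.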

PC-3 [14] = assay: Induction of endoplasmic reticulum derived cytoplasmic vacuole formation in human PC3 cells after 4 to 8 hrs by ER-tracker staining based fluorescence microscopy; assay type: functional, cell-based
How it was run: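 PC3 cells incubated with vehicle or agent for 0, 4 or 8 h. They were then stained at 37 °C for 15 min with ER-Tracker (1:3000) plus 10 μg/mL Hoechst 33342, washed with PBS and imaged by fluorescence/confocal microscopy.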

PC-3 [15] = assay: Induction of apoptosis in human PC3 cells assessed as late apoptotic cells at 0.5 uM after 24 hrs by Annexin V-FITC/propidium iodide based flow cytometric analysis (reference value: 1.1 %); assay type: functional; how it was run: as §2
PC-3 [16] = assay: Induction of autophagy in human PC3 cells transfected with mRFP-GFP-LC3 assessed as pervacuolar distribution of LC3 at 1 uM after 8 hrs by fluorescence microscopic analysis; assay type: functional, cell-based
How it was run: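 PC3 cells transfected with an mRFP-GFP-LC3 reporter plasmid, then treated 8 h with 1 μM test agent or 0.5 μM rapamycin (autophagy inducer). Imaged by confocal fluorescence microscopy: yellow puncta (overlapping red/green) scored as autophagosomes, red-only puncta as autolysosomes, since GFP is quenched in acidic lysosomes.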

PC-3 [17] = assay: Induction of cytoplasmic vacuolation in human PC3 cells at 1 uM after 24 hrs by phase-contrast microscopic analysis; assay type: functional, cell-based; how it was run: as §3
PC-3 [18] = assay: Growth inhibition of human PC3 cells at IC30 in presence of […] by MTT assay; assay type: functional
PC-3 [19] = assay: Induction of apoptosis in human PC3 cells assessed as necrotic cells at 1 uM after 24 hrs by Annexin V-FITC/propidium iodide based flow cytometric analysis (reference value: 1.1 %); assay type: functional; how it was run: as §2
PC-3 [20] = assay: Cytotoxicity in human PC3 cells assessed as reduction in cell viability after 24 hrs in presence of CHX by MTT assay; assay type: functional, cell-based
How it was run: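 PC3 cells pretreated with 10 μM actinomycin D or 5 μM cycloheximide, then treated with compound for 24 h. Viability by MTT at 570 nm. Vacuolation imaged by phase-contrast microscopy.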

PC-3 [21] = assay: Cytotoxicity against human PC3 cells assessed as cell growth inhibition after 24 hrs by MTT assay; assay type: functional, cell-based; conditions: PC-3, 24 h; how it was run: as §1
RWPE-1 = assay: Cytotoxicity against human RWPE1 cells assessed as cell growth inhibition after 24 hrs by MTT assay; assay type: cell-based; conditions: RWPE-1, 24 h; how it was run: as §1

In the case of `Cc1cc(C)cc(COc2cc3c(cc2OCc2cc(C)cc(C)c2)[C@@H]2C[C@H](O)C[C@@H](C)N2CC3)c1` (racemic), the Activity (PC-3M [1]) is reported as “Active”, the IC50 (DU-145) is reported as 1960 nM and the Activity (PC-3 [2]) is reported as 20.5%. The Activity (PC-3 [3]) was 5.9%, the Activity (PC-3M [4]) was “Active” and the Activity (PC-3 [5]) was “Active”. For the same molecule, the Activity (PC-3 [6]) was “Tde”, the Activity (PC-3 [7]) was 13.7 - 14.9% and the Activity (PC-3 [8]) was 36.4%. The Activity (PC-3 [9]) was “Active”, the viability at 2 µM (PC-3 [10]) was 40% and the Activity (PC-3 [11]) was “inactive”. For the same molecule, the Activity (PC-3 [12]) was “inactive”, the Activity (PC-3 [13]) was “inactive” and the Activity (PC-3 [14]) was “Active”. For the same molecule, the Activity (PC-3 [15]) was 1.2%, the Activity (PC-3 [16]) was “Active” and the Activity (PC-3 [17]) was “Active”. For the same molecule, the “growth inhibition (GI)” value (PC-3 [18]) was 54%, the Activity (PC-3 [19]) was 1.6% and the Activity (PC-3 [20]) was “inactive”. It also gave an IC50 (PC-3 [21]) of 660 nM and an IC50 (RWPE-1) of 5060 nM.
